Read-outs that look alike come from different tables or passages of the source.
Experiments:
g5-HT3.0 [1] = assay: Dose-response of sensor fluorescence change; assay type: cell-based, HEK293T cells; conditions: n = 3
r5-HT1.0 [2] = assay: Dose-response of sensor fluorescence change; assay type: cell-based, HEK293T cells; conditions: n = 3
g5-HT3.0 [3] = assay: Dose-response of sensor fluorescence change; assay type: cell-based, cultured rat cortical neurons; conditions: read-out: EC50 values
r5-HT1.0 [4] = assay: Dose-response of sensor fluorescence change; assay type: cell-based, cultured rat cortical neurons; conditions: read-out: EC50 values
g5-HT2h = conditions: read-out: EC50 values
g5-HT2m = conditions: read-out: EC50 values
[5] = test system: 5-HT release in mouse dorsal cortex; assay: Mesoscopic imaging of optogenetically evoked cortical 5-HT release; assay type: in vivo, mice; conditions: fluoxetine 20 mg/kg i.p., GBR 12909 10 mg/kg i.p.
Summary of the method: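 In Sert-Cre mice, 300 nl AAV9-EF1a-DIO-ChrimsonR was injected into the DRN (AP −6.1, ML 0, depth 3 mm, 32° AP angle), with an optical fiber 0.2 mm above the site. Mice recovered ≥7 d and were habituated head-fixed over >3 d.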

g5-HT3.0 [6] = assay: Pharmacological specificity of g5-HT3.0 in HEK293T cells; assay type: cell-based; conditions: compounds 10 μM except RS 100 μM
r5-HT1.0 [7] = assay: Pharmacological specificity of r5-HT1.0 in HEK293T cells; assay type: cell-based; conditions: compounds 10 μM except RS 100 μM
GPCR-mediated Gs pathway = assay: Luciferase complementation assay; assay type: cell-based; conditions: HEK293T cells, 5-HT 0.01 nM to 1 mM
β-arrestin pathway = assay: Tango assay; assay type: cell-based; conditions: HTLA cells, 5-HT 0.01 nM to 100 μM

## NCCc1c[nH]c2ccc(O)cc12 [5-HT, serotonin (5-hydroxytryptamine)]
g5-HT3.0 [1]
  EC50: ~150 nM
r5-HT1.0 [2]
  EC50: ~790 nM
g5-HT3.0 [3]
  EC50: 80 nM
r5-HT1.0 [4]
  EC50: 600 nM
g5-HT2h
  EC50: 70 nM
g5-HT2m
  EC50: 2400 nM

## Fc1ccc(C(OCCN2CCN(CCCc3ccccc3)CC2)c2ccc(F)cc2)cc1 [GBR 12909]
[5]
  baseline 5-HT levels (g5-HT3.0 signal): no effect

## COc1cc(N)c(Cl)cc1C(=O)OCCCN1CCCCC1 [RS 23597-190]
g5-HT3.0 [6]
  block of 5-HT induced response of g5-HT3.0: blocked
r5-HT1.0 [7]
  block of 5-HT induced response of r5-HT1.0: blocked

## CNCCC(Oc1ccc(C(F)(F)F)cc1)c1ccccc1 (stereo not drawn) [fluoxetine]
[5]
  baseline 5-HT levels (g5-HT3.0 signal): gradual increase

## wild-type 5-HTR4: wild-type 5-HTR4 receptor
GPCR-mediated Gs pathway
  downstream coupling, Gs pathway: high basal activity and robust, dose-dependent coupling
β-arrestin pathway
  downstream coupling, β-arrestin pathway: high basal activity and robust, dose-dependent coupling
